Data taken from the EternaBench riboswitch data.

Tested on: MS2 coat protein
Assay: apparent Kd, MS2 coat protein; higher = weaker binding; RNA-MaP array; FMN 200 µM where present
Outline: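 In 100 mM Tris-HCl pH 7.5, 80 mM KCl, 4 mM MgCl2, BSA, DTT, yeast tRNA and Tween-20, SNAP-549-labelled MS2 coat protein was titrated from 0.7 or 1.5 nM, doubling to 3 µM, over designs transcribed by stalled E. coli RNA polymerase on Illumina sequencing-chip clusters. This was done first without ligand, then with ligand held constant. After green signal was normalised to red-channel RNA signal and control-cluster median Fmax, the apparent Kd was taken as the median of filtered per-cluster binding-curve fits.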

[1] = designed as: OFF switch for flavin mononucleotide, no ligand
[2] = ligand present: flavin mononucleotide, designed as: OFF switch for flavin mononucleotide
[3] = designed as: ON switch for flavin mononucleotide, no ligand
[4] = ligand present: flavin mononucleotide, designed as: ON switch for flavin mononucleotide

Sequence | apparent Kd [1] [nM] | apparent Kd [2] [nM] | apparent Kd [3] [nM] | apparent Kd [4] [nM]
UACGUACAGAAGAACUCCGGAUCUAGAAGGGACAUGAGGAUCACCCAUGUACCGUUGAUUGCUUGUCAGGAUAUAGACCCGGCC | 6.07 | 14.2 |  | 
AUAUCUCUAUUAGUUCCAAUACGAACAUGAGGAUCACCCAUGUAGGAUAUGCUAGAAGUUGUGUUGCAGAAGGACAUGUACCUU | 11.7 | 25.8 |  | 
UCACGGGAUUGAGGAUAUAUAUAAAUUUAUACAAUAGAAGGCAAAUUUUUAGUUUUUUCACUUUACAUGAGGAUCACCCAUGUU | 26.2 | 24.2 |  | 
GGCAGACAUGAGGAUCACCCAUGUGAGGAUAUCGUCAUAGAUGCAAAAGCAUCUAUGACGAGAAGGUACAUGCC | 23.2 | 19.2 |  | 
GCCUCACAUGAGGAUCACCCAUGUCAGGAUAUAGGAGACGGCAGAAAUUCUGCCGUCGCUAGAAGGGACUGGCA | 44.2 | 86.9 |  | 
AGGGAGGGCGUGGAGGCGGAGGGACGAGAAGGUACACAUGAGGAUCACCCAUGUAGAGUGGGAGGUAAGGAUAUUGGAUGGUGG |  |  | 101 | 66.9
GCAGGCAACGAGAAGGGAGUACAUGAGGAUCACCCAUGUGUCCUCUGCGGCUCAGGAUAUCGCCCUGGGAAAGGUAAGCCUUAA | 39.7 | 176 |  | 
AAGACAUGAGGAUCACCCAUGUAAAGACCGGUCAAUCAAUGUGAGGAUAUUCCAUAAUUGAUAGGGAAGAAGGCACUGGGUUGA |  |  | 106 | 50.2
GAAUUUUUACAGAAGGUGUUUUACAUGAGGAUCACCCAUGUUUUAUUGUUUAAAUUUGUUAUUUACAAGGAUAUGUUCUAUUCU |  |  | 26.7 | 19.7
CCAUCGAGUGUGAGGAUAUGCUGGUCCUUGGAUCAGCAGAAGGCACAUGAGGAUCACCCAUGUGGAAACGGUGG | 26.6 | 191 |  | 
UUCGCUAAGGUGUAGCGAGACUUGCAAGAAGGGUGAAGAACAUGAGGAUCACCCAUGUAAUCCUUACAGGAUAUUGCUUGACGA |  |  | 273 | 33.1
CGCAACUCUUCACAUGUAAACAUGAGGAUCACCCAUGUAUUGAGAAGGAGGAAGAAGAGAGAUUCCUAGGAUAUCAGAGUUGCG | 6.42 | 5.84 |  | 
UGUCUAUUUGAAGGAUAUCUAAGCAUAAACCAGAGAGAAGGUCAAUUAUACAUGAGGAUCACCCAUGUUGAGAUUAAUGGGUUU | 20.5 | 26.4 |  | 
AACAGCUCGUCAGGAUAUAUUUACUUAUAUUGUAUUUAUGUACAUGAGGAUCACCCAUGUUGUUAGUAGAAGGGACGAGCUGAA | 7.42 | 7.32 |  | 
AUAUAUACAAAGUUACAUGAGGAUCACCCAUGUUUAUUGGGAAGAAGGGUAACAUUAUUAGAUGUAUAGGAUAUUUCACAAUUG |  |  | 599 | 327
ACCCGGGCUAACAUGAGGAUCACCCAUGUGUUAUACUUAAUAUAGGAUAUGUUUAUACUUUUUGGGCAGAAGGAUGGCCCGGGU |  |  | 80.1 | 62.5
AAAUUUAACGAAGGAUAUGCUGACAUGAGGAUCACCCAUGUGUGCCUUGUGUUGCUGAAACGGGAGCAGAAGGUCGUAUACAUA | 694 | 1180 |  | 
UACGUACAGAAGAACUCCGGGUCCAGAAGGGACAUGAGGAUCACCCAUGUACCGUUGAUUGCUUGUCAGGAUAUGGACCCAGCC | 7.75 | 26.8 |  | 
GAAUAUUCGUUGAACAUGAGGAUCACCCAUGUAACUUGACAUGAGGAUAUGGAUUCUAAUUGGAUCCAGAAGGCAUGAAUAUUC |  |  | 75.3 | 26.9
AGAUAGUUAUAACGCCAUCCCUACAUGAGGAUCACCCAUGUGCAGGAUAUAGGCUUGAAGCAGACCUAGAAGGGCACAGGCUGA | 8.34 | 22.2 |  | 
GGUCGUCAAGUCAGGAUAUCGUUUGGUCGGUGUGGCGAGAAGGGACAUGAGGAUCACCCAUGUCGUCUCAUCAG | 27 | 29.9 |  | 
UCAUUUCUGUAAGGAUAUAUAAACAUGACGAUACAUGAGGAUCACCCAUGUAUAGAAGGUACAAAUACAUAUAAUGCAAUGUUC | 16.9 | 12.9 |  | 
CUUUUGUGAGGAUAUCAGUAGUAAAAAUAUAAAAUUACUACUGAGAAGGCACAUGAGGAUCACCCAUGUUCCUC | 39.7 | 244 |  | 
AAGCGGGCAGGAUAUGCGUACUCACGGGAAAACUGAAUGGUACAUGAGGAUCACCCAUGUAGAAGGGCUUUGAA | 48.4 | 36.3 |  | 
UAUAUAUAGGCAGGAUAUACAUGUAUAUAUAAUAUAUUAUAUAUUAUUACAUGAGGAUCACCCAUGUAGAAGGGCCAUAUUAUA | 41.3 | 65.9 |  | 
CAAUUCCGAGGAUAUACAUGAGGAUCACCCAUGUCGGGCCUCAGCGUUUAGCGCUUAAGUAGAAGGUGGGUUUC | 40.7 | 54.5 |  | 
UUUACAUGAGGAUCACCCAUGUUUAGAAAGAUUAAUUUAAGUGAGGAUAUACAUAAUAAUAAAUUGUAGAAGGCACUGGGUACA |  |  | 19.3 | 20.6
AAAGGACAUGAGGAUCACCCAUGUGAGGAUAUGCUCUACGAACGAAUACACAUGAGAAGCAGAAGGCACAUAAG | 151 | 247 |  | 

Sequence | apparent Kd [1] [nM] | apparent Kd [2] [nM] | apparent Kd [3] [nM] | apparent Kd [4] [nM]
UGUCGGAGCAGAGGAUAUUACAUGAGGAUCACCCAUGUAUGAACCAAUAGCUGGAAACAGCAAUGUAAGAAGGAUGCUCCGACA | 7.14 | 31.4 |  | 
GCGCAAGCAUGAGGAUAUGUAUUAAAUAAUAAUACAGAAGGCAUGUCAAAUGACAUGAGGAUCACCCAUGUUGGCAAACUGCGC |  |  | 46.4 | 13
CGCUAAGAUGGGUUUAAUGGAGCAUAGGAUAUGCUUGUACAUGAGGAUCACCCAUGUAAUAUUGUGCAGAAGGGUGCAUUUGCG |  |  | 126 | 75.1
UAUAUGUCAGGAUAUUAGUUGAGUUAGAAUUUAUCCUCUGCUGAGAAGGGACAUGAGGAUCACCCAUGUUCCUC | 15.1 | 31.5 |  | 
AGAAAGGUAGGAUAUACGAAAAAAAAGGGUAGAAAAAAAACACAUGAGGAUCACCCAUGUAGAAGGACCAAAGA | 28.9 | 96.6 |  | 
AUUAAACAUGAGGAUCACCCAUGUCAACAAAGUCGAGGAUAUGGGCAAAUAAAAUAAGAACCAGAAGGCGAAUAAU |  |  | 259 | 38
CAUUAAUUAAUUAUAUUAAUUAUACAGGAUAUGUAACAUGAGGAUCACCCAUGUAUUCAAUGUAAACAGAAGGGUAUAUCUAGU | 14.6 | 13 |  | 
GAUUUCUCAUGAGGAUAUGCUCGCAUUUCAAGAGCAGAAGGUAUGUCAUUAGACAUGAGGAUCACCCAUGUAGUUAAGAUUGAA |  |  | 72 | 44.7
CCAUAACUGUGAGGAUAUUGUUGCGUUUAGUGACGAGAAGGCAUUCAUGUGAUAUAUACAUACAUGAGGAUCACCCAUGUUGUA |  |  | 31 | 25.5
AAAAAGUGAGGAUAUGCUGCUCGUCACUUGCGUGAUGAGUAGCAGAAGGCACAUGAGGAUCACCCAUGUAAAAA | 36.2 | 42.8 |  | 
GGAAAACAUGAGGAUCACCCAUGUGAGGAUAUGAGCGUCUAGUUGAGAGAUUGGACGCUCAGAAGGCACAUGCC | 28.5 | 247 |  | 
GUAGCAUACCGAGGAUAUUCAUAUAGUAAUCUAACAUGAGGAUCACCCAUGUGGCGAAAGCCUUGGGAGAAGGCGGAAUGCUAC |  |  | 480 | 35.6
GGAGACCUCACAGGAUAUGCUGGACUUUGUCCAGCAGAAGGGUGAACAUGAGGAUCACCCAUGUGGUCUUCCAAAAUAUUUAAU |  |  | 693 | 280
GUACCUUAUGAGAAGGCGAUCAUAAAACGUGAUCGAGGAUAUCAUGAAAACAUGAGGAUCACCCAUGUAUGGGUAUUAUGGUAC |  |  | 36 | 19.3
UAAUAUUUAUGAUAUUAUUACAUUAGAAGGCAAGACAUGUGGAUACAUGAGGAUCACCCAUGUAUUGAGGAUAUAGACAUAUAU | 15.4 | 19.2 |  | 
GGGCACGGAGGAUAUACAUGAGGAUCACCCAUGUGAUUAGGGCAGUACUUGCCGAUCCGUAGAAGGUUGGCCGA | 26.1 | 26.8 |  | 
AACACACAUGAGGAUCACCCAUGUAAAAUUUAGCAAGGAUAUGGGUGCCGUAAUCGGUUACCAGAAGGUGCCUCAC |  |  | 103 | 59.8
GAGAUCAUCACAGGAUAUGCAUUCCAUAAGUGGGCAGAAGGGUGAGAUUCAAGUGGACAUGAGGAUCACCCAUGUAUACUGCCU |  |  | 33.1 | 17.3
UGGUGACGUUUCUUCUCGACAUGAGGAUCACCCAUGUAGACAGAGGAUAUCCGAGUUGCCAAUAAGGAGAAGGCUGACUGCGAA | 6.61 | 10.2 |  | 
GCAGGCUGCUCUGAAGCUACAUUCGAGGAUAUGAUCCAAGACAUGAGGAUCACCCAUGUAGAAGAUCAGAAGGCGAUGGCUAGG |  |  | 89.8 | 9.77
GGAUGACAAAGUCAUCCUAUUCGAACAUGAGGAUCACCCAUGUAGGAUAUGCUUCUCAAAGAGAAGCAGAAGGACAUGUGCUUU | 36.8 | 160 |  | 
UGGAUGUAGGAGAAGGAGGACUUCAUGAGGAUCACCCAUGUGUUAGUACUUAGGAUAUUUGACAACAUGAGGAUCACCCAUGUC |  |  | 138 | 113
CUCUUGUAAGGAUAUGACUACAUAAAAAAAAAAAAAUGUAGUCAGAAGGUACAUGAGGAUCACCCAUGUACAAA | 22.7 | 25.6 |  | 
AUUUAUUUUGUGAGGAUAUGCAGGAUCUAGCUCCAGUAGAAGGCACAUGAGGAUCACCCAUGUGGGUCCGAGAC | 22.9 | 111 |  | 
ACAUGAGGAUCACCCAUGUGUGCAUAGGAUAUUGAGGAUUUGGGAUGUUUUUUUGGAUUUGCCCACAAGAAGGAUGAAAGUGUU |  |  | 12.8 | 11.3
UGAGCGCACGAGAAGGGCGGGUUCACGGGCUCCUGACGAGACAUGAGGAUCACCCAUGUAACCACGCAGGAUAUCGACCGGAUC | 20.9 | 141 |  | 
UAUAUAUAGUAAGGAUAUGUAUUAAUUUUUUAAACAGAAGGUACUGACAUGAGGAUCACCCAUGUUUUAGUGUGGGCAUGUAGA | 78.8 | 131 |  | 
